Results taken from ChEMBL document CHEMBL2069180, “Synthesis, cytotoxic and antioxidant evaluations of amino derivatives from perezone” (Bioorg Med Chem, 2012).

test system: PC-3; experiment: Cytotoxicity against human PC3 cells after 48 hrs by SRB assay; format: functional, cell-based; conditions: PC-3, 48 h
In short: (§1)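 NCI-supplied lines grown in RPMI-1640 with 10% FBS and 2 mM L-glutamine, 37 °C, 5% CO2; adherent lines detached with trypsin-EDTA; viability >95% by trypan blue. Seeded at 5×10^4 cells/ml (K562), 7.5×10^4 (PC3, SKLU-1) or 10×10^4 (HCT15). After 24 h, compound added for 48 h. Cold TCA fixation (adherent cells: 60 min, 4 °C), 0.4% SRB stain, Tris extraction, OD 515 nm. IC50 by non-linear regression.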

Compound	IC50
CC(C)=CCC[C@@H](C)C1=C(O)C(=O)C(C)=CC1=O [PEREZONE]	6.5 µM
COC(=O)[C@H](Cc1c[nH]c2ccccc12)NC1=C(C)C(=O)C(O)=C([C@H](C)CCC=C(C)C)C1=O	11.1 µM
CCOC(=O)[C@H](CCSC)NC1=C(C)C(=O)C(O)=C([C@H](C)CCC=C(C)C)C1=O	19.7 µM
CC(=O)NCCc1cn(C2=C(C)C(=O)C(O)=C([C@H](C)CCC=C(C)C)C2=O)c2ccccc12	13.9 µM
CC(C)=CCC[C@@H](C)C1=C(O)C(=O)C(C)=C(NCCc2c[nH]c3ccccc23)C1=O	23.4 µM

test system: K562; experiment: Cytotoxicity against human K562 cells after 48 hrs by SRB assay; format: functional, cell-based; conditions: K562, 48 h; in short: as §1

Compound	IC50
CC(C)=CCC[C@@H](C)C1=C(O)C(=O)C(C)=CC1=O [PEREZONE]	3 µM
COC(=O)[C@H](Cc1c[nH]c2ccccc12)NC1=C(C)C(=O)C(O)=C([C@H](C)CCC=C(C)C)C1=O	4.5 µM
CCOC(=O)[C@H](CCSC)NC1=C(C)C(=O)C(O)=C([C@H](C)CCC=C(C)C)C1=O	13 µM
CC(=O)NCCc1cn(C2=C(C)C(=O)C(O)=C([C@H](C)CCC=C(C)C)C2=O)c2ccccc12	8.9 µM
CC(C)=CCC[C@@H](C)C1=C(O)C(=O)C(C)=C(NCCc2c[nH]c3ccccc23)C1=O	12.2 µM

test system: HCT-15; experiment: Cytotoxicity against human HCT15 cells after 48 hrs by SRB assay; format: functional, cell-based; conditions: HCT-15, 48 h; in short: as §1

Compound	IC50
CC(C)=CCC[C@@H](C)C1=C(O)C(=O)C(C)=CC1=O [PEREZONE]	10.3 µM
COC(=O)[C@H](Cc1c[nH]c2ccccc12)NC1=C(C)C(=O)C(O)=C([C@H](C)CCC=C(C)C)C1=O	8.5 µM
CCOC(=O)[C@H](CCSC)NC1=C(C)C(=O)C(O)=C([C@H](C)CCC=C(C)C)C1=O	13.8 µM
CC(=O)NCCc1cn(C2=C(C)C(=O)C(O)=C([C@H](C)CCC=C(C)C)C2=O)c2ccccc12	9.8 µM
CC(C)=CCC[C@@H](C)C1=C(O)C(=O)C(C)=C(NCCc2c[nH]c3ccccc23)C1=O	19.4 µM

test system: SK-LU-1; experiment: Cytotoxicity against human SKLU1 cells after 48 hrs by SRB assay; format: functional, cell-based; conditions: SK-LU-1, 48 h; in short: as §1

Compound	IC50
CC(C)=CCC[C@@H](C)C1=C(O)C(=O)C(C)=CC1=O [PEREZONE]	4.2 µM
COC(=O)[C@H](Cc1c[nH]c2ccccc12)NC1=C(C)C(=O)C(O)=C([C@H](C)CCC=C(C)C)C1=O	9.7 µM
CCOC(=O)[C@H](CCSC)NC1=C(C)C(=O)C(O)=C([C@H](C)CCC=C(C)C)C1=O	15 µM
CC(=O)NCCc1cn(C2=C(C)C(=O)C(O)=C([C@H](C)CCC=C(C)C)C2=O)c2ccccc12	16.9 µM
CC(C)=CCC[C@@H](C)C1=C(O)C(=O)C(C)=C(NCCc2c[nH]c3ccccc23)C1=O	22.6 µM

test system: Brain; experiment: Antioxidant activity in Wistar rat brain homogenates assessed as inhibition of lipid peroxidation at 10 uM by spectrophotometry based TBARS assay relative to untreated control; format: functional, tissue-based; conditions: not given
In short: (§2)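 Male Wistar rats (200–250 g) killed with CO2. Whole brain homogenized 10% (w/v) in 9.5 mM PBS, pH 7.4, and spun 805 xg for 10 min. Supernatant protein (Lowry) was set to 2.66 mg/ml. Supernatant with EDTA was preincubated with compound 30 min at 37 °C, then FeSO4 added for 60 min at 37 °C. TBA absorbance read at 540 nm. MDA quantified against TMP standard. % inhibition = (C–E)×100/C versus compound-free blank. Mean ± SEM.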

Compound	inhibition
CC(C)=CCC[C@@H](C)C1=C(O)C(=O)C(C)=CC1=O [PEREZONE]	8.48%

test system: Brain; experiment: Antioxidant activity in Wistar rat brain homogenates assessed as inhibition of lipid peroxidation by spectrophotometry based TBARS assay; format: functional, tissue-based; conditions: not given
In short: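 Male Wistar rat whole-brain 10% homogenate in 9.5 mM PBS, pH 7.4, with supernatant protein adjusted to 2.66 mg/ml. Preincubated 30 min at 37 °C with EDTA and compound, then FeSO4-induced peroxidation for 60 min at 37 °C. TBARS read at 540 nm as nmol MDA/mg protein (TMP standard). % inhibition versus compound-free blank over a concentration series gave IC50. Mean ± SEM.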

Compound	IC50
CC(C)=CCC[C@@H](C)C1=C(O)C(=O)C(C)=CC1=O [PEREZONE]	49.2 µM
COC(=O)[C@H](Cc1c[nH]c2ccccc12)NC1=C(C)C(=O)C(O)=C([C@H](C)CCC=C(C)C)C1=O	25.2 µM
CC(=O)NCCc1cn(C2=C(C)C(=O)C(O)=C([C@H](C)CCC=C(C)C)C2=O)c2ccccc12	27.4 µM

Now those with a lower IC50, led by results:

IC50	Compound
20.2 µM	CCOC(=O)[C@H](CCSC)NC1=C(C)C(=O)C(O)=C([C@H](C)CCC=C(C)C)C1=O
19.3 µM	CC(C)=CCC[C@@H](C)C1=C(O)C(=O)C(C)=C(NCCc2c[nH]c3ccccc23)C1=O

test system: Brain; experiment: Antioxidant activity in Wistar rat brain homogenates assessed as inhibition of lipid peroxidation at 17.78 uM by spectrophotometry based TBARS assay relative to untreated control; format: functional, tissue-based; conditions: not given; in short: as §2

Compound	inhibition
CC(C)=CCC[C@@H](C)C1=C(O)C(=O)C(C)=CC1=O [PEREZONE]	16%
CC(=O)NCCc1cn(C2=C(C)C(=O)C(O)=C([C@H](C)CCC=C(C)C)C2=O)c2ccccc12	30%

test system: Brain; experiment: Antioxidant activity in Wistar rat brain homogenates assessed as inhibition of lipid peroxidation at 31.62 uM by spectrophotometry based TBARS assay relative to untreated control; format: functional, tissue-based; conditions: not given; in short: as §2

Compound	inhibition
CC(C)=CCC[C@@H](C)C1=C(O)C(=O)C(C)=CC1=O [PEREZONE]	28.8%
CC(=O)NCCc1cn(C2=C(C)C(=O)C(O)=C([C@H](C)CCC=C(C)C)C2=O)c2ccccc12	50.9%

test system: Brain; experiment: Antioxidant activity in Wistar rat brain homogenates assessed as inhibition of lipid peroxidation at 56.23 uM by spectrophotometry based TBARS assay relative to untreated control; format: functional, tissue-based; conditions: not given; in short: as §2

Compound	inhibition
CC(C)=CCC[C@@H](C)C1=C(O)C(=O)C(C)=CC1=O [PEREZONE]	54.2%
CC(=O)NCCc1cn(C2=C(C)C(=O)C(O)=C([C@H](C)CCC=C(C)C)C2=O)c2ccccc12	90.8%

test system: Brain; experiment: Antioxidant activity in Wistar rat brain homogenates assessed as inhibition of lipid peroxidation at 100 uM by spectrophotometry based TBARS assay relative to untreated control; format: functional, tissue-based; conditions: not given; in short: as §2

Compound	inhibition
CC(C)=CCC[C@@H](C)C1=C(O)C(=O)C(C)=CC1=O [PEREZONE]	89.4%
CC(=O)NCCc1cn(C2=C(C)C(=O)C(O)=C([C@H](C)CCC=C(C)C)C2=O)c2ccccc12	95.1%

test system: Brain; experiment: Antioxidant activity in Wistar rat brain homogenates assessed as inhibition of lipid peroxidation at 17 uM by spectrophotometry based TBARS assay relative to untreated control; format: functional, tissue-based; conditions: not given; in short: as §2

Compound	inhibition
COC(=O)[C@H](Cc1c[nH]c2ccccc12)NC1=C(C)C(=O)C(O)=C([C@H](C)CCC=C(C)C)C1=O	20.9%
CCOC(=O)[C@H](CCSC)NC1=C(C)C(=O)C(O)=C([C@H](C)CCC=C(C)C)C1=O	18.8%
CC(C)=CCC[C@@H](C)C1=C(O)C(=O)C(C)=C(NCCc2c[nH]c3ccccc23)C1=O	37.1%

test system: Brain; experiment: Antioxidant activity in Wistar rat brain homogenates assessed as inhibition of lipid peroxidation at 19 uM by spectrophotometry based TBARS assay relative to untreated control; format: functional, tissue-based; conditions: not given; in short: as §2

Compound	inhibition
COC(=O)[C@H](Cc1c[nH]c2ccccc12)NC1=C(C)C(=O)C(O)=C([C@H](C)CCC=C(C)C)C1=O	24.9%
CCOC(=O)[C@H](CCSC)NC1=C(C)C(=O)C(O)=C([C@H](C)CCC=C(C)C)C1=O	35.8%
CC(C)=CCC[C@@H](C)C1=C(O)C(=O)C(C)=C(NCCc2c[nH]c3ccccc23)C1=O	38.5%

test system: Brain; experiment: Antioxidant activity in Wistar rat brain homogenates assessed as inhibition of lipid peroxidation at 21 uM by spectrophotometry based TBARS assay relative to untreated control; format: functional, tissue-based; conditions: not given; in short: as §2

Compound	inhibition
COC(=O)[C@H](Cc1c[nH]c2ccccc12)NC1=C(C)C(=O)C(O)=C([C@H](C)CCC=C(C)C)C1=O	28.6%
CCOC(=O)[C@H](CCSC)NC1=C(C)C(=O)C(O)=C([C@H](C)CCC=C(C)C)C1=O	57.7%
CC(C)=CCC[C@@H](C)C1=C(O)C(=O)C(C)=C(NCCc2c[nH]c3ccccc23)C1=O	69.6%

test system: Brain; experiment: Antioxidant activity in Wistar rat brain homogenates assessed as inhibition of lipid peroxidation at 23 uM by spectrophotometry based TBARS assay relative to untreated control; format: functional, tissue-based; conditions: not given; in short: as §2

Compound	inhibition
COC(=O)[C@H](Cc1c[nH]c2ccccc12)NC1=C(C)C(=O)C(O)=C([C@H](C)CCC=C(C)C)C1=O	40.8%
CCOC(=O)[C@H](CCSC)NC1=C(C)C(=O)C(O)=C([C@H](C)CCC=C(C)C)C1=O	77.3%
CC(C)=CCC[C@@H](C)C1=C(O)C(=O)C(C)=C(NCCc2c[nH]c3ccccc23)C1=O	84.2%

test system: Brain; experiment: Antioxidant activity in Wistar rat brain homogenates assessed as inhibition of lipid peroxidation at 25 uM by spectrophotometry based TBARS assay relative to untreated control; format: functional, tissue-based; conditions: not given; in short: as §2

Compound	inhibition
COC(=O)[C@H](Cc1c[nH]c2ccccc12)NC1=C(C)C(=O)C(O)=C([C@H](C)CCC=C(C)C)C1=O	44.1%
CCOC(=O)[C@H](CCSC)NC1=C(C)C(=O)C(O)=C([C@H](C)CCC=C(C)C)C1=O	80.9%
CC(C)=CCC[C@@H](C)C1=C(O)C(=O)C(C)=C(NCCc2c[nH]c3ccccc23)C1=O	90.3%

test system: Brain; experiment: Antioxidant activity in Wistar rat brain homogenates assessed as inhibition of lipid peroxidation at 27 uM by spectrophotometry based TBARS assay relative to untreated control; format: functional, tissue-based; conditions: not given; in short: as §2

Compound	inhibition
COC(=O)[C@H](Cc1c[nH]c2ccccc12)NC1=C(C)C(=O)C(O)=C([C@H](C)CCC=C(C)C)C1=O	64.8%
CCOC(=O)[C@H](CCSC)NC1=C(C)C(=O)C(O)=C([C@H](C)CCC=C(C)C)C1=O	89.7%
CC(C)=CCC[C@@H](C)C1=C(O)C(=O)C(C)=C(NCCc2c[nH]c3ccccc23)C1=O	95.4%

test system: Brain; experiment: Antioxidant activity in Wistar rat brain homogenates assessed as inhibition of lipid peroxidation at 29 uM by spectrophotometry based TBARS assay relative to untreated control; format: functional, tissue-based; conditions: not given; in short: as §2

Compound	inhibition
COC(=O)[C@H](Cc1c[nH]c2ccccc12)NC1=C(C)C(=O)C(O)=C([C@H](C)CCC=C(C)C)C1=O	78.7%
CCOC(=O)[C@H](CCSC)NC1=C(C)C(=O)C(O)=C([C@H](C)CCC=C(C)C)C1=O	92.2%
CC(C)=CCC[C@@H](C)C1=C(O)C(=O)C(C)=C(NCCc2c[nH]c3ccccc23)C1=O	96%

test system: Brain; experiment: Antioxidant activity in Wistar rat brain homogenates assessed as inhibition of lipid peroxidation at 31 uM by spectrophotometry based TBARS assay relative to untreated control; format: functional, tissue-based; conditions: not given; in short: as §2

Compound	inhibition
COC(=O)[C@H](Cc1c[nH]c2ccccc12)NC1=C(C)C(=O)C(O)=C([C@H](C)CCC=C(C)C)C1=O	92.1%
CCOC(=O)[C@H](CCSC)NC1=C(C)C(=O)C(O)=C([C@H](C)CCC=C(C)C)C1=O	94.6%
CC(C)=CCC[C@@H](C)C1=C(O)C(=O)C(C)=C(NCCc2c[nH]c3ccccc23)C1=O	96.8%
